# Measured values: ChEMBL document CHEMBL1136967, “High-affinity, non-nucleotide-derived competitive antagonists of platelet P2Y12 receptors” (J Med Chem, 2009)
# What was measured:
# P2Y purinoceptor 12 [1] = target: T1, P2Y purinoceptor 12 (Homo sapiens, UniProt Q9H244); assay: Displacement of [3H]PSB0413 from human platelet P2Y12 receptor
# How it was run: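 Membranes from outdated human blood-bank platelets (4-5 days post-donation), washed, centrifuged, homogenized, stored at -80 °C. 100 µg protein incubated with 5 nM [³H]PSB-0413 in 50 mM Tris-HCl pH 7.4 for 1 h at rt, then filtered over GF/B. Nonspecific binding with 1 mM ADP. Screen at 10 µM. Ki from curves of 6-7 concentrations over 3 log units. At least three experiments in triplicate.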
# P2Y purinoceptor 12 [2] = target: T1, P2Y purinoceptor 12; assay: Displacement of [3H]PSB0413 from human platelet P2Y12 receptor at 10 uM
# How it was run: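 Human platelet membranes (100 µg protein) incubated with 5 nM [3H]PSB-0413 and test compound at 10 µM in 50 mM Tris-HCl pH 7.4 for 1 h at rt, then filtered over GF/B. Nonspecific binding defined with 1 mM ADP; result expressed as % inhibition of radioligand binding.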
# [3] = Cytotoxicity against human 1321N1 cells after 72 hrs to 144 hrs by MTT assay; format: functional, cell-based
# How it was run: (§1)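 Cells grown in DMEM with 10% fetal calf serum, penicillin and streptomycin at 37 °C, 5% CO₂. Seeded at 2000 cells/well, 24 h, then medium renewed and compounds added (DMSO stocks; final DMSO 1%) at 0.1, 1 and 100 µM, or full dose-inhibition curves. Exposure 72-144 h. MTT 1 h, crystals dissolved in DMSO, absorbance 570 nm (reference 690 nm). Viability relative to 1% DMSO wells. Triplicates, 3-8 experiments.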
# [4] = Cytotoxicity against human 1539 cells after 72 hrs to 144 hrs by MTT assay; format: functional, cell-based; how it was run: as §1
# [5] = Toxicity in po dosed rat; format: organism-based; details: in vivo
# [6] = Cytotoxicity against human 1321N1 cells at 0.1 uM after 72 hrs to 144 hrs by MTT assay; format: functional
# How it was run: (§2)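 1321N1 astrocytoma and 1539 melanoma cells grown in DMEM with 10% FCS and penicillin/streptomycin at 37 °C, 5% CO2. Seeded at 2000 cells/well for 24 h, then medium replaced and compound added from 10 mM DMSO stocks (final DMSO 1%). Incubation 72-144 h, then MTT (5 mg/mL stock) for 1 h. Formazan dissolved in DMSO, A570 read against 690 nm reference. Viability relative to 1% DMSO wells; triplicates, 3-8 experiments.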
# [7] = Cytotoxicity against human 1321N1 cells at 1 uM after 72 hrs to 144 hrs by MTT assay; format: functional; how it was run: as §2
# [8] = Cytotoxicity against human 1321N1 cells at 100 uM after 72 hrs to 144 hrs by MTT assay; format: functional; how it was run: as §2
# [9] = Cytotoxicity against human 1539 cells at 0.1 uM after 72 hrs to 144 hrs by MTT assay; format: functional; how it was run: as §2
# [10] = Cytotoxicity against human 1539 cells at 1 uM after 72 hrs to 144 hrs by MTT assay; format: functional; how it was run: as §2
# [11] = Cytotoxicity against human 1539 cells at 100 uM after 72 hrs to 144 hrs by MTT assay; format: functional; how it was run: as §2
# Homo sapiens [12] = species on record: Homo sapiens; assay: Selectivity for human platelet P2Y12 receptor over human P2Y1 receptor
# Homo sapiens [13] = species on record: Homo sapiens; assay: Selectivity for human platelet P2Y12 receptor over human P2Y2 receptor
# Homo sapiens [14] = species on record: Homo sapiens; assay: Selectivity for human platelet P2Y12 receptor over human P2Y4 receptor
# Homo sapiens [15] = species on record: Homo sapiens; assay: Selectivity for human platelet P2Y12 receptor over human P2X2 receptor
# Homo sapiens [16] = species on record: Homo sapiens; assay: Selectivity for human platelet P2Y12 receptor over human P2X4 receptor
# P2Y purinoceptor 12 [17] = target: T1, P2Y purinoceptor 12; assay: Antagonist activity at P2Y12 receptor expressed in human astrocytoma cells assessed as right shift of concentration response curve; format: functional, cell-based
# T1 sequence (Q9H244 whole entry): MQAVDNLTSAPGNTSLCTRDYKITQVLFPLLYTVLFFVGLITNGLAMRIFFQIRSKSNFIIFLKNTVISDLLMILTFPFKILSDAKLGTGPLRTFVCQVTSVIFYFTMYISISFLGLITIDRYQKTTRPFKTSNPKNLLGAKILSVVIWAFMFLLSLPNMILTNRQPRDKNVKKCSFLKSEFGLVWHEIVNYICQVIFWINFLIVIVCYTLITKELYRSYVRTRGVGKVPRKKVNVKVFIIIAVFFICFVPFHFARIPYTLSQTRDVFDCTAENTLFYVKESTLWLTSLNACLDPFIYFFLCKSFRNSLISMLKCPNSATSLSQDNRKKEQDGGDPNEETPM
Compound,Ki (P2Y purinoceptor 12 [1]),inhibition (P2Y purinoceptor 12 [2]),other results
Nc1ccccc1Nc1cc(S(=O)(=O)O)c(N)c2c1C(=O)c1ccccc1C2=O,> 10 µM,37%,–
Nc1c(S(=O)(=O)O)cc(Nc2ccc(Nc3ccccc3)c(C(=O)O)c2)c2c1C(=O)c1ccccc1C2=O,0.021 µM,–,–
O=c1[nH]cc(F)c(=O)[nH]1 [FLUOROURACIL],–,–,EC50 [3]: 53.2 µM; EC50 [4]: 5.71 µM
Cc1cc(C)c(Nc2cc(S(=O)(=O)O)c(N)c3c2C(=O)c2ccccc2C3=O)c(C)c1 [ACID BLUE 129],> 10 µM,30%,–
O=C1c2c(O)cccc2C([C@@H]2O[C@H](CO)[C@@H](O)[C@H](O)[C@H]2O)c2cc(CO)cc(O)c21 (some centres undefined) [ALOIN],> 10 µM,2%,–
Nc1c(S(=O)(=O)O)cc(Nc2cccc([N+](=O)[O-])c2)c2c1C(=O)c1ccccc1C2=O,> 10 µM,17%,–
Nc1c(S(=O)(=O)O)cc(Nc2ccccc2O)c2c1C(=O)c1ccccc1C2=O,10 µM,45%,–
COc1cc(O)c2c(c1)C(=O)c1cc(C)cc(O)c1C2=O [PHYSCION],> 10 µM,7%,–
Nc1c(S(=O)(=O)O)cc(NCCc2ccccc2)c2c1C(=O)c1ccccc1C2=O,> 10 µM,16%,–
Nc1ccc(-c2ccc(N)c3c2C(=O)c2ccccc2C3=O)c2c1C(=O)c1ccccc1C2=O,–,–,LD50 [5]: > 5000 mg/kg
CC(=O)Nc1ccc(Nc2cc(S(=O)(=O)O)c(N)c3c2C(=O)c2ccccc2C3=O)cc1,> 10 µM,4%,–
CN(C)[C@@H]1C(O)=C(C(N)=O)C(=O)[C@@]2(O)C(O)=C3C(=O)c4c(O)cccc4[C@@](C)(O)[C@H]3C[C@@H]12 [TETRACYCLINE],> 10 µM,2%,–
Cc1cc(O)c2c(c1)C(=O)c1cccc(O)c1C2=O [CHRYSOPHANOL],> 10 µM,13%,–
Cc1cc(O)c2c(c1)C(=O)c1cc(O[C@@H]3O[C@@H](C)[C@H](O)[C@@H](O)[C@H]3O)cc(O)c1C2=O [FRANGULIN A],> 10 µM,4%,–
COc1ccc(CCNc2cc(S(=O)(=O)O)c(N)c3c2C(=O)c2ccccc2C3=O)cc1OC,> 10 µM,23%,–
Nc1c(S(=O)(=O)O)cc(Nc2ccc(Nc3ncccn3)cc2)c2c1C(=O)c1ccccc1C2=O,10 µM,57%,–

Compound,Ki (P2Y purinoceptor 12 [1]),inhibition (P2Y purinoceptor 12 [2]),other results
O=C1c2cccc(O)c2C(=O)c2c(O)cc(CO)cc21 [ALOE-EMODIN],> 10 µM,2%,–
Nc1c(S(=O)(=O)[O-])cc(Nc2ccc(Cl)cc2)c2c1C(=O)c1ccccc1C2=O.[Na+],–,–,Activity [6]: 117%; Activity [7]: 116%; Activity [8]: 120%; Activity [9]: 99%; Activity [10]: 95%; Activity [11]: 129%
CN(C)[C@@H]1C(O)=C(C(N)=O)C(=O)[C@@]2(O)C(O)=C3C(=O)c4c(O)ccc(Cl)c4[C@@](C)(O)[C@H]3C[C@@H]12 [CHLORTETRACYCLINE],> 10 µM,6%,–
Nc1c(S(=O)(=O)O)cc(Nc2ccc(O)cc2)c2c1C(=O)c1ccccc1C2=O,10 µM,50%,–
Cc1cc(O)c2c(c1)C(=O)c1cc(O)cc(O)c1C2=O [EMODIN],> 10 µM,5%,–
Cc1cc(C)c(Nc2cc(S(=O)(=O)O)c(N)c3c2C(=O)c2ccccc2C3=O)c(C)c1N,> 10 µM,35%,–
O=C1c2c(O)ccc(O)c2C(=O)c2c(NCCNCCO)ccc(NCCNCCO)c21 [MITOXANTRONE],> 10 µM,–,–
Cc1cc(O)c2c(c1)Cc1cc(O)cc(O)c1C2=O [EMODIN ANTHRONE],> 10 µM,1%,–
Nc1c(S(=O)(=O)[O-])cc(Nc2cccc3ccccc23)c2c1C(=O)c1ccccc1C2=O.[Na+],> 10 µM,25%,Activity [6]: 114%; Activity [7]: 126%; Activity [8]: 116%; Activity [9]: 96%; Activity [10]: 95%; Activity [11]: 89%
Nc1ccc(Nc2cc(S(=O)(=O)O)c(N)c3c2C(=O)c2ccccc2C3=O)cc1,> 10 µM,30%,–
Nc1c(S(=O)(=O)O)cc(NCc2ccccc2)c2c1C(=O)c1ccccc1C2=O,> 10 µM,11%,–
Cc1cc(O)c2c(c1)C(=O)c1cc(O[C@@H]3OC[C@](O)(CO)[C@H]3O)cc(O)c1C2=O [FRANGULIN B],> 10 µM,4%,–
Nc1c(S(=O)(=O)O)cc(Nc2ccc(Nc3ncccn3)c(S(=O)(=O)O)c2)c2c1C(=O)c1ccccc1C2=O,–,–,fold change (FC) (Homo sapiens [12]): 100; fold change (FC) (Homo sapiens [13]): 100; fold change (FC) (Homo sapiens [14]): 100; fold change (FC) (Homo sapiens [15]): 100; fold change (FC) (Homo sapiens [16]): 100
COc1cccc2c1C(=O)c1c(O)c3c(c(O)c1C2=O)C[C@@](O)(C(=O)CO)C[C@@H]3O[C@H]1C[C@H](N)[C@H](O)[C@H](C)O1 [DOXORUBICIN],> 10 µM,7%,–
Nc1c(S(=O)(=O)O)cc(Nc2ccc(Nc3ccccc3)c(S(=O)(=O)O)c2)c2c1C(=O)c1ccccc1C2=O,–,–,Kb (P2Y purinoceptor 12 [17]): 0.0004 µM; pKb (P2Y purinoceptor 12 [17]): 9.4
COC(=O)c1cc(O)c2c(c1)C(=O)c1cccc(O)c1C2=O [RHEIN METHYLESTER],> 10 µM,2%,–
